Consider 5 molecules from ChEMBL document CHEMBL2062518, “Total synthesis and biological evaluation of transvalencin Z” (J Nat Prod, 2012).

The subject of data set [1] is Pseudomonas aeruginosa. Nature of the data set: Antimicrobial activity against Pseudomonas aeruginosa ATCC 27853 after 24 to 48 hrs. It counts as functional. The method in brief: (§1)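 Broth microdilution at 37 °C. Glycerol stocks streaked on 1.5% agar for 24 h. Single colonies grown in broth to OD600 1.0: trypticase soy for E. coli, P. aeruginosa and S. aureus; nutrient broth for A. baumannii and K. pneumoniae; brain heart infusion for E. faecalis. Diluted to OD600 0.003 with compound dilutions from DMSO stocks. OD600 read at 24 and 48 h, 690 nm background subtracted, normalized to DMSO control; MIC99.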

Data set [2] concerns Bacillus subtilis. The data set can be described thus: Antimicrobial activity against Bacillus subtilis ATCC 6633 after 24 to 48 hrs. The data set is classed as functional.
Data set [3] deals with Enterococcus faecalis. Nature of the data set: Antimicrobial activity against Enterococcus faecalis ATCC 51299 after 24 to 48 hrs. The data set is classed as functional. The method in brief: as §1
Data set [4] relates to Staphylococcus aureus. Nature of the data set: Antimicrobial activity against methicillin-susceptible Staphylococcus aureus clinical isolate IDRL 8545 after 24 to 48 hrs. It counts as functional. The method in brief: as §1
In data set [5] the test system is Staphylococcus aureus. The data set can be described thus: Antimicrobial activity against methicillin-resistant Staphylococcus aureus clinical isolate IDRL 6169 after 24 to 48 hrs. It counts as functional. A digest of the protocol:
(§2)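 Streaked from glycerol stock onto trypticase soy agar, 37 °C, 24 h. Single colonies were grown in trypticase soy broth to OD600 1.0 and diluted to OD600 0.003. Cells were incubated with compound at varying concentrations (1% DMSO stocks). Absorbance was read at 600 nm at 24 and 48 h, minus 690 nm background and relative to DMSO controls.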

Data set [6] concerns Staphylococcus aureus. The data set can be described thus: Antimicrobial activity against methicillin-resistant Staphylococcus aureus ATCC 43300 after 24 to 48 hrs. The data set is classed as functional. A digest of the protocol:
as §2

Data set [7] concerns Mycolicibacterium smegmatis. The data set can be described thus: Antimicrobial activity against Mycobacterium smegmatis ATCC 607 after 24 to 48 hrs. It counts as functional. A digest of the protocol: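 M. smegmatis streaked from glycerol stock onto nutrient agar (1.5%), then grown at 37 °C in nutrient broth with Tyloxapol added to prevent clumping, to OD600 1.0. Diluted to OD600 0.003 and exposed to compound dilutions from DMSO stocks. Absorbance at 600 nm read at 24 and 48 h, 690 nm background subtracted, normalized to DMSO controls; MIC99.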

In data set [8] the test system is Mycolicibacterium smegmatis. Nature of the data set: Antimicrobial activity against Mycobacterium smegmatis MC24517 after 24 to 48 hrs. The data set is classed as functional. A digest of the protocol:
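Grown from glycerol stock on nutrient agar (1.5%) at 37 °C for 24 h, with Tyloxapol added to prevent clumping. Colonies were grown in nutrient broth to OD600 1.0, diluted to OD600 0.003 and incubated with compound dilutions (1% DMSO stocks). OD600 was read at 24 and 48 h, corrected for 690 nm background and standardised to DMSO controls.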

Data set [9] has as its system Acinetobacter baumannii. Nature of the data set: Antimicrobial activity against Acinetobacter baumannii ATCC 19606 after 24 to 48 hrs. The data set is classed as functional. To be noted: ATCC 19606 = CIP 70.34 = JCM 6841. The method in brief: as §1
The test system of data set [10] is Candida albicans. Nature of the data set: Antifungal activity against Candida albicans ATCC 10231 after 24 to 48 hrs. It counts as functional. The method in brief:
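C. albicans streaked from glycerol stock onto YM agar and grown at 30 °C for 24 h. A single colony was grown in YM broth to OD600 1.0, diluted to OD600 0.003 and incubated with compound dilutions from DMSO stocks. Read at 600 nm at 24 and 48 h, 690 nm background subtracted, normalized to DMSO controls; MIC99.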

In data set [11] the test system is Mycobacterium tuberculosis. The data set can be described thus: Antimicrobial activity against Mycobacterium tuberculosis H37Rv after 24 to 48 hrs. The data set is classed as functional.
Data set [12] can be described thus: Cytotoxicity against african green monkey Vero cells after 72 hrs by MTT assay. The data set is classed as cell-based. To be noted: chlorocebus sabaeus, read-out: MIC50. A digest of the protocol: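 Vero cells (ATCC CCL-81) in MEM with 10% FBS, 1% PennStrep and 1% Glutamax, seeded at 3.0 × 10^4 cells/well and left to adhere overnight. Compound in DMSO added to final 100 to 0.16 μM, in triplicate, for 72 h at 37 °C, 4.5% CO2. MTT 1.0 mg/mL in phenol red-free RPMI for 3 h, formazan dissolved in isopropanol. A570 minus A690 gave % viability vs DMSO control; dose-response curves gave 50% growth-inhibitory concentration.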

The subject of data set [13] is Klebsiella pneumoniae. The data set can be described thus: Antimicrobial activity against Klebsiella pneumoniae ATCC 13883 after 24 to 48 hrs. It counts as functional. A digest of the protocol: as §1
Data set [14] deals with Escherichia coli. The data set can be described thus: Antimicrobial activity against Escherichia coli ATCC 25922 after 24 to 48 hrs. It counts as functional. The method in brief:
as §1

What is called MIC99 is the lowest concentration that inhibits either 99% of growth or 99% of the strains tested, depending on the study. Turning to `O=CNCCCC[C@H](NC(=O)[C@@H]1COC(c2ccccc2O)=N1)C(=O)O`, the MIC99 in [1], in data set [2], in [3], in [4], in data set [5] and in data set [6] was over 100 µM throughout. For the same molecule, the MIC99 in data set [7] was over 100 µM; in data set [8], over 100 µM; in data set [9], over 100 µM; in data set [10] it was over 100 µM; in data set [11], over 200 µM; in data set [13], over 100 µM. The MIC99 in [14] was over 100 µM. Besides, the CC50 at 72 h in data set [12] worked out at 164 µM.
Consider `O=CNCCCC[C@@H](NC(=O)[C@H]1COC(c2ccccc2O)=N1)C(=O)O`, for which the MIC99 in data set [1], in data set [2], in [3], in data set [4], in data set [5] and in data set [6] was over 100 µM in each case. The MIC99 was over 100 µM in data set [7]; over 100 µM in data set [8]; over 100 µM in data set [9]; over 100 µM in [10]; over 200 µM in [11]; over 100 µM in data set [13]. In data set [14], this molecule had an MIC99 of over 100 µM. Further, in data set [12], the CC50 at 72 h was over 200 µM.
For `O=CNCCCC[C@H](NC(=O)[C@H]1COC(c2ccccc2O)=N1)C(=O)O`, the MIC99 in data set [1], in data set [2], in data set [3], in data set [4], in data set [5] and in data set [6] was over 100 µM in each case. Besides, the MIC99 in data set [7] was over 100 µM; in data set [8], over 100 µM; in data set [9], over 100 µM; in data set [10] it was over 100 µM; in data set [11] it was over 200 µM; in data set [13], over 100 µM. This molecule registered an MIC99 in [14] of over 100 µM. Besides, in data set [12], the CC50 at 72 h was over 200 µM.
As to `O=CNCCCC[C@@H](NC(=O)[C@@H]1COC(c2ccccc2O)=N1)C(=O)O`, the MIC99 in data set [1], in data set [2], in data set [3], in [4], in data set [5] and in [6] was over 100 µM each time. In addition, the MIC99 in [7] was over 100 µM; in [8], over 100 µM; in [9], over 100 µM; in data set [10] it was over 100 µM; in data set [11], over 200 µM; in data set [13] it was over 100 µM. This molecule yielded an MIC99 in [14] of over 100 µM. Also, the CC50 at 72 h in data set [12] was 154 µM.
On to `O=CNCCCCC(NC(=O)C1COC(c2ccccc2O)=N1)C(=O)O` (stereo unspecified) [TRANSVALENCIN Z], for which the MIC99 in data set [2] was 16 µg/mL; in data set [6] it was 1 µg/mL; in [7], 0.125 µg/mL; in data set [10] it was over 64 µg/mL; in data set [14], over 64 µg/mL.
